“And” between values parts separate entries of the source, which are not always exact repeats. Equal entries are not always repeated. “Also recorded” adds a separate entry of the source.
Key:
hERG = hERG (Homo sapiens, UniProt Q12809); assay: hERG electrophysiology; assay type: cell-based
CYP2C9 = CYP2C9 (Homo sapiens, UniProt P11712); assay: CYP inhibition, spectrofluorimetric; assay type: biochemical; conditions: recombinant human CYP2C9 expressed in insect Sf9 cells
Outline: (§1)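 Inhibition was assayed with recombinant human CYP isoforms expressed in insect Sf9 cells. Turnover of spectrofluorimetric substrates was read by fluorescence. Test compound was tested at a single concentration of 10 μM.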

[1] = cited from earlier work
[2] = 28-day dose-range finding dietary toxicity study; assay type: in vivo, CD [Crl:CD(SD)] rats
Outline: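 This 28-day dose-range-finding study used CD [Crl:CD(SD)] rats, 8/sex/group. Rats received test compound continuously in the diet at nominal 10, 30 or 100 mg/kg bw/day; controls got untreated diet. Dietary concentration (ppm) was adjusted weekly from body weight and food consumption to keep mg/kg bw/day doses constant. NOAEL was set from the 28-day findings.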

[3] = cited from earlier work; remark: listed apart in the source
[4] = excretion in feces and urine; assay type: in vivo, Sprague-Dawley rats
CYP2C19 = CYP2C19 (Homo sapiens, UniProt P33261); assay: CYP inhibition, spectrofluorimetric; assay type: biochemical; conditions: recombinant human CYP2C19 expressed in insect Sf9 cells
Outline: as §1

E. coli strain WP2 uvrA = assay: bacterial reverse mutation test; assay type: cell-based; conditions: 100–5000 μg/plate, plate incorporation, ±S9
Outline: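 GLP plate-incorporation Ames test per OECD 471 with S. typhimurium TA98, TA100, TA1535, TA1537 and E. coli WP2 uvrA, ± Aroclor 1254-induced male rat liver S9. An initial toxicity-mutation phase (1.5–5000 μg/plate) set the range for the confirmatory assay at 100, 333, 1000, 3333 and 5000 μg/plate. Negative and positive controls were included. Toxicity and precipitate were noted.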

[5] = dose range-finding developmental toxicity study; assay type: in vivo, Crl:CD(SD) rats
[6] = definitive developmental toxicity study; assay type: in vivo, Crl:CD(SD) rats
Outline: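 For the definitive developmental toxicity study, bred female Sprague-Dawley rats, 25/group, were given the sulfate salt of the test compound by oral gavage at 250, 500 or 1000 mg/kg bw/day, with a control group. Per litter, corpora lutea, implantation sites, pre- and post-implantation loss, live and dead fetuses, resorptions (early/late), fetal sex and fetal body weight were recorded.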

CYP2C19, sequence (P33261 whole entry): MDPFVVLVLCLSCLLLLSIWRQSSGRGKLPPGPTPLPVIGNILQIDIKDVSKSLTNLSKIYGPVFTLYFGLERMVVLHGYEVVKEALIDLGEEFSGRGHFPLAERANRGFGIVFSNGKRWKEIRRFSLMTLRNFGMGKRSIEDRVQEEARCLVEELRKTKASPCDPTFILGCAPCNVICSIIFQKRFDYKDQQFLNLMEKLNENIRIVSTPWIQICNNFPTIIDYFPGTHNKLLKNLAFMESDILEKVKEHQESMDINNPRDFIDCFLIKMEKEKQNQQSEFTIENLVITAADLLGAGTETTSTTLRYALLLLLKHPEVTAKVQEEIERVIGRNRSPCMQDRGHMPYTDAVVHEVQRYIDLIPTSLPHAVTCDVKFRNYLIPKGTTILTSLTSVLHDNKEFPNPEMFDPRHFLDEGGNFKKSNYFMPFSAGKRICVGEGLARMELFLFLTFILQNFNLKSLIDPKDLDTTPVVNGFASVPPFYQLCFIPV
hERG, sequence (Q12809 whole entry): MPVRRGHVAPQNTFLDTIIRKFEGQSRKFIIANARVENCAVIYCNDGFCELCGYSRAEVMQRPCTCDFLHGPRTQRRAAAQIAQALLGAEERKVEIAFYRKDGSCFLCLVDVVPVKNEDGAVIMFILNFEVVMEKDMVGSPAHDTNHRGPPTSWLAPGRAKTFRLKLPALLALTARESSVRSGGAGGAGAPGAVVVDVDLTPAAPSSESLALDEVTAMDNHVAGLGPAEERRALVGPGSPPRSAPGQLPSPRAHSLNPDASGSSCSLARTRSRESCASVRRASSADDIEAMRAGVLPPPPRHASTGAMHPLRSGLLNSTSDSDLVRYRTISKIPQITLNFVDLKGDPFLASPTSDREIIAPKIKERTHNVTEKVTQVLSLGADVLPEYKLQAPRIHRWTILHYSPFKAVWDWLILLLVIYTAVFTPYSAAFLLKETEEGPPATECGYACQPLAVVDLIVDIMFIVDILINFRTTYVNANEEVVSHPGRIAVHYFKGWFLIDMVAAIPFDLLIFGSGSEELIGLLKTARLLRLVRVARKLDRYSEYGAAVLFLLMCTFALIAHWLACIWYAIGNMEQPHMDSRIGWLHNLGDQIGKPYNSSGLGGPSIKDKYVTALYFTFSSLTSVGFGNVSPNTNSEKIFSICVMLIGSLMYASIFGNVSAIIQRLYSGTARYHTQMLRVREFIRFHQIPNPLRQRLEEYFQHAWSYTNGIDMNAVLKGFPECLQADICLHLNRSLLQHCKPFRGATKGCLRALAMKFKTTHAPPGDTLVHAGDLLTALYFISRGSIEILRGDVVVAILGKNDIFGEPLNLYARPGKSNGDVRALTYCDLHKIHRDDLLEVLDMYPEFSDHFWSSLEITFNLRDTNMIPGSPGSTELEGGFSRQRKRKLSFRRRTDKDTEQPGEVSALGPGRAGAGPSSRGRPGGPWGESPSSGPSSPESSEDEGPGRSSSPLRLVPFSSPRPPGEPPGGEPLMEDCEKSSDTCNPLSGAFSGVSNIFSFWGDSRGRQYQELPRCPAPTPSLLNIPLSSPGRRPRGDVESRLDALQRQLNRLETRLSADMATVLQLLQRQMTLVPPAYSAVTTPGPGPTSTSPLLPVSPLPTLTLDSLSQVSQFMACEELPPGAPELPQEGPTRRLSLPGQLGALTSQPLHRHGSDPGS
CYP2C9, sequence (P11712 whole entry, canonical isoform): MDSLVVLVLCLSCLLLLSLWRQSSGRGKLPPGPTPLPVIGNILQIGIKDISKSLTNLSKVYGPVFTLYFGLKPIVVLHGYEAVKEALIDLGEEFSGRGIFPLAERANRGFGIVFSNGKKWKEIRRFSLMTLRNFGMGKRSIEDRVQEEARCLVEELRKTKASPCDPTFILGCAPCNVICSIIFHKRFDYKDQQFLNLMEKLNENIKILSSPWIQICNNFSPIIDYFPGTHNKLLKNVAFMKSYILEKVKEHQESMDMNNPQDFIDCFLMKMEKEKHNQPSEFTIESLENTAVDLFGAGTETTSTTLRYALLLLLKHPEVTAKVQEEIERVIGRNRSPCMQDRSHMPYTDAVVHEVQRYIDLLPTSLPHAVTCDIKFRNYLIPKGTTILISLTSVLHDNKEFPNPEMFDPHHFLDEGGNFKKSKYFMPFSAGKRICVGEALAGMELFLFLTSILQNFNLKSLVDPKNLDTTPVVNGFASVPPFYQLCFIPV

Compound: Cc1cc(C(=O)NC(C)(C)COc2cccc3c2C(N)=NS(=O)(=O)N3)cc(C)n1 [S2218, N-(1-((4-amino-2,2-dioxido-1H-benzo[c][1,2,6]thiadiazin-5-yl)oxy)-2-methylpropan-2-yl)-2,6-dimethylisonicotinamide]
- inhibition at 10 μM (hERG): < 10%
- inhibition at 10 μM (CYP2C9): ≤ 7%
- water solubility at low pH vs S6973 and S617 [1]: improved water solubility at low pH
- Findings ([2]; 10, 30, 100 mg/kg bw/day food ad-mix): Slight increase in food consumption and mean body weight in males at 10 and 30 mg/kg bw/day
- NOAEL at 28 days ([2]; both, CD [Crl:CD(SD)], rat, in vivo, oral): 100 mg/kg/day
- photostability to UV light vs S6973 and S617 [3]: significantly improved photostability
- % Recovery of S2218 ([4]; feces + urine, female, 0–72 h): 90.0% and 90.0 ± 7.5%
- % Recovery of S2218 ([4]; feces + urine, male, 0–72 h): 82.1% and 82.1 ± 15.4%
- % Recovery of S2218 ([4]; feces + urine, overall (M+F), 0–72 h): 86.07%
- % Recovery of S2218 ([4]; feces, female, 0–24 h): 82.19% and 82.19 ± 10.89%
- % Recovery of S2218 ([4]; feces, female, 0–72 h): 89.79% and 89.79 ± 7.63%
- % Recovery of S2218 ([4]; feces, female, 24–48 h): 7.504 ± 6.517%
- % Recovery of S2218 ([4]; feces, female, 48–72 h): 0.152 ± 0.062%
- % Recovery of S2218 ([4]; feces, male, 0–24 h, S8069 10 mg/kg bw oral): 76.68% and 76.68 ± 13.82%
- % Recovery of S2218 ([4]; feces, male, 0–72 h): 82.08% and 82.08 ± 15.35%
- % Recovery of S2218 ([4]; feces, male, 24–48 h): 5.247 ± 4.432%
- % Recovery of S2218 ([4]; feces, male, 48–72 h): 0.298 ± 0.225%
- % Recovery of S2218 ([4]; urine, female, 0–24 h): 0.202 ± 0.216%
- % Recovery of S2218 ([4]; urine, female, 0–72 h): 0.230% and 0.230 ± 0.252%
- % Recovery of S2218 ([4]; urine, female, 24–48 h): 0.020 ± 0.027%
- % Recovery of S2218 ([4]; urine, female, 48–72 h): 0.008 ± 0.010%
- % Recovery of S2218 ([4]; urine, male, 0–24 h): 0.036 ± 0.025%
- % Recovery of S2218 ([4]; urine, male, 0–72 h): 0.044% and 0.044 ± 0.022%
- % Recovery of S2218 ([4]; urine, male, 24–48 h): 0.007 ± 0.004%
- % Recovery of S2218 ([4]; urine, male, 48–72 h): 0.001 ± 0.001%
- % Recovery of S2218 ([4]; urine, overall (M+F), 0–72 h): 0.137%
- inhibition at 10 μM (CYP2C19): ≤ 7%
- Reverse mutation (in vitro), result (E. coli strain WP2 uvrA): not mutagenic; also recorded: Negative

Compound: Cc1cc(C(=O)NC(C)(C)COc2cccc3c2C(N)=NS(=O)(=O)N3)cc(C)n1.O=S(=O)(O)O [S8069]
- external developmental malformations or variations in fetuses ([5]; 125–1000 mg/kg bw/day): No external developmental malformations or variations were observed
- Findings ([5]; 125–1000 mg/kg bw/day oral gavage, GD 6–20): No maternal toxicity or effect on intrauterine growth up to 1000 mg/kg bw/day
- Corpora Lutea ([6]; 250 mg/kg bw/d, Mean): 15.1
- Dead Fetuses ([6]; 250 mg/kg bw/d, Mean): 0.0
- Fetal Wt. ([6]; 250 mg/kg bw/d, Mean): 5.9 g
- Fetuses, Sex F ([6]; 250 mg/kg bw/d, Mean): 7.2
- Fetuses, Sex M ([6]; 250 mg/kg bw/d, Mean): 6.6
- Implant. Sites ([6]; 250 mg/kg bw/d, Mean): 14.8
- Post-Implant. Loss ([6]; 250 mg/kg bw/d, Mean): 1.0
- Pre-Implant. Loss ([6]; 250 mg/kg bw/d, Mean): 0.4
- Resorptions, Early ([6]; 250 mg/kg bw/d, Mean): 1.0
- Resorptions, Late ([6]; 250 mg/kg bw/d, Mean): 0.0
- Viable Fetuses ([6]; 250 mg/kg bw/d, Mean): 13.8
- Corpora Lutea ([6]; 250 mg/kg bw/d, Total): 363
- Dead Fetuses ([6]; 250 mg/kg bw/d, Total): 0
- Fetuses, Sex F ([6]; 250 mg/kg bw/d, Total): 173
- Fetuses, Sex M ([6]; 250 mg/kg bw/d, Total): 158
- Implant. Sites ([6]; 250 mg/kg bw/d, Total): 354
- Post-Implant. Loss ([6]; 250 mg/kg bw/d, Total): 23
- Pre-Implant. Loss ([6]; 250 mg/kg bw/d, Total): 9
- Resorptions, Early ([6]; 250 mg/kg bw/d, Total): 23
- Resorptions, Late ([6]; 250 mg/kg bw/d, Total): 0
- Viable Fetuses ([6]; 250 mg/kg bw/d, Total): 331
- Corpora Lutea ([6]; 500 mg/kg bw/d, Mean): 16.1
- Dead Fetuses ([6]; 500 mg/kg bw/d, Mean): 0.0
- Fetal Wt. ([6]; 500 mg/kg bw/d, Mean): 5.6 g
- Fetuses, Sex F ([6]; 500 mg/kg bw/d, Mean): 8.2
- Fetuses, Sex M ([6]; 500 mg/kg bw/d, Mean): 6.6
- Implant. Sites ([6]; 500 mg/kg bw/d, Mean): 15.4
- Post-Implant. Loss ([6]; 500 mg/kg bw/d, Mean): 0.7
- Pre-Implant. Loss ([6]; 500 mg/kg bw/d, Mean): 0.7
- Resorptions, Early ([6]; 500 mg/kg bw/d, Mean): 0.7
- Resorptions, Late ([6]; 500 mg/kg bw/d, Mean): 0.0
- Viable Fetuses ([6]; 500 mg/kg bw/d, Mean): 14.7
- Corpora Lutea ([6]; 500 mg/kg bw/d, Total): 370
- Dead Fetuses ([6]; 500 mg/kg bw/d, Total): 0
- Fetuses, Sex F ([6]; 500 mg/kg bw/d, Total): 188
- Fetuses, Sex M ([6]; 500 mg/kg bw/d, Total): 151
- Implant. Sites ([6]; 500 mg/kg bw/d, Total): 355
- Post-Implant. Loss ([6]; 500 mg/kg bw/d, Total): 16
- Pre-Implant. Loss ([6]; 500 mg/kg bw/d, Total): 15
- Resorptions, Early ([6]; 500 mg/kg bw/d, Total): 16
- Resorptions, Late ([6]; 500 mg/kg bw/d, Total): 0
- Viable Fetuses ([6]; 500 mg/kg bw/d, Total): 339
- malformations, fetuses (litters) ([6]; 500 mg/kg bw/day): 4(4)
- skeletal malformations, fetuses (litters) ([6]; 500 mg/kg bw/day): 3(3)
- visceral malformations, fetuses (litters) ([6]; 500 mg/kg bw/day): 3(3)
- Corpora Lutea ([6]; 1000 mg/kg bw/d, Mean): 15.1
- Dead Fetuses ([6]; 1000 mg/kg bw/d, Mean): 0.0
- Fetal Wt. ([6]; 1000 mg/kg bw/d, Mean): 5.6 g
- Fetuses, Sex F ([6]; 1000 mg/kg bw/d, Mean): 7.0
- Fetuses, Sex M ([6]; 1000 mg/kg bw/d, Mean): 7.3
- Implant. Sites ([6]; 1000 mg/kg bw/d, Mean): 14.6
- Post-Implant. Loss ([6]; 1000 mg/kg bw/d, Mean): 0.3
- Pre-Implant. Loss ([6]; 1000 mg/kg bw/d, Mean): 0.6
- Resorptions, Early ([6]; 1000 mg/kg bw/d, Mean): 0.3
- Resorptions, Late ([6]; 1000 mg/kg bw/d, Mean): 0.0
- Viable Fetuses ([6]; 1000 mg/kg bw/d, Mean): 14.3
- Corpora Lutea ([6]; 1000 mg/kg bw/d, Total): 348
- Dead Fetuses ([6]; 1000 mg/kg bw/d, Total): 0
- Fetuses, Sex F ([6]; 1000 mg/kg bw/d, Total): 160
- Fetuses, Sex M ([6]; 1000 mg/kg bw/d, Total): 168
- Implant. Sites ([6]; 1000 mg/kg bw/d, Total): 335
- Post-Implant. Loss ([6]; 1000 mg/kg bw/d, Total): 7
- Pre-Implant. Loss ([6]; 1000 mg/kg bw/d, Total): 13
- Resorptions, Early ([6]; 1000 mg/kg bw/d, Total): 7
- Resorptions, Late ([6]; 1000 mg/kg bw/d, Total): 0
- Viable Fetuses ([6]; 1000 mg/kg bw/d, Total): 328
- malformations, fetuses (litters) ([6]; 1000 mg/kg bw/day): 1(1)
- visceral malformations, fetuses (litters) ([6]; 1000 mg/kg bw/day): 1(1)
- females with rales 1 h following dose ([6]; 1000 mg/kg bw/day, GD 8–17): 6
- females with salivation at time of dose ([6]; 1000 mg/kg bw/day, GD 12–16): 4
- mean maternal body weight loss ([6]; 1000 mg/kg bw/day, Gestation Day 8–9): 2 g
- external malformations ([6]; test article-treated groups): no external malformations observed
